Source: ChEMBL document CHEMBL1136719, “[(3-Chlorophenyl)piperazinylpropyl]pyridazinones and analogues as potent antinociceptive agents” (2003)

Columns and labels:
Format in all cases: functional
[1] = system: Mus musculus; assay: Minimal nontoxic dose in the mouse hot plate method by subcutaneous administration
[2] = system: Mus musculus; assay: Maximal analgesic dose required to cause antinociceptive effect in the mouse hot plate method by subcutaneous administration
[3] = system: Mus musculus; assay: Percentage of antagonism exerted by reserpine at 2 mg/kg
[4] = organism: Mus musculus; assay: Antinociceptive effect determined before treatment in the mouse hotplate test; parameters: unit not given beside the values
In short: (§1)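 Male Swiss albino mice (23-30 g) were placed on a plate held at 52.5 ± 0.1 °C. Fore or hind paw licking was the endpoint. Latency was timed before dosing and at intervals up to 60 min after, with a 45 s cutoff. Mice scoring below 12 or over 18 s in the pretest were excluded. Compounds were given in saline or 1% CMC at 10 mL/kg sc or po.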

[5] = system: Mus musculus; assay: Antinociceptive effect expressed as licking latency determined at 20 mg/kg after 30 minutes of subcutaneous administration in the mouse hotplate test; in short: as §1
[6] = system: Mus musculus; assay: Antinociceptive effect expressed as licking latency determined at 20 mg/kg after 45 minutes of subcutaneous administration in the mouse hotplate test; in short: as §1
[7] = system: Mus musculus; assay: Antinociceptive effect expressed as licking latency determined at 20 mg/kg after 15 minutes of subcutaneous administration in the mouse hotplate test; in short: as §1
[8] = system: Mus musculus; assay: Antinociceptive effect expressed as licking latency determined at 20 mg/kg after 60 minutes of subcutaneous administration in the mouse hotplate test; in short: as §1
[9] = system: Mus musculus; assay: Percentage of analgesic efficacy compared to morphine at 8 mg/kg
In short: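 Analgesic efficacy was measured in the mouse hot-plate test (52.5 °C, paw-licking latency) at the maximal analgesic dose. It is expressed as a percentage of the maximal effect of morphine (8 mg/kg sc), which is taken as 100%.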

[10] = system: Mus musculus; assay: Antinociceptive effect expressed as licking latency determined at 3 mg/kg after 45 minutes of subcutaneous administration in the mouse hotplate test; in short: as §1
[11] = system: Mus musculus; assay: Antinociceptive effect expressed as licking latency determined at 3 mg/kg after 15 minutes of subcutaneous administration in the mouse hotplate test; in short: as §1
[12] = system: Mus musculus; assay: Antinociceptive effect expressed as licking latency determined at 3 mg/kg after 60 minutes of subcutaneous administration in the mouse hotplate test; in short: as §1
[13] = system: Mus musculus; assay: Antinociceptive effect expressed as licking latency determined at 3 mg/kg after 30 minutes of subcutaneous administration in the mouse hotplate test; in short: as §1
[14] = system: Mus musculus; assay: Antinociceptive effect expressed as licking latency determined at 10 mg/kg after 60 minutes of oral administration in the mouse hotplate test; in short: as §1
[15] = system: Mus musculus; assay: Maximal analgesic dose required to cause antinociceptive effect in the mouse hot plate method by oral administration
[16] = system: Mus musculus; assay: Antinociceptive effect expressed as licking latency determined at 10 mg/kg after 30 minutes of oral administration in the mouse hotplate test; in short: as §1
[17] = system: Mus musculus; assay: Antinociceptive effect expressed as licking latency determined at 10 mg/kg after 15 minutes of oral administration in the mouse hotplate test; in short: as §1
[18] = system: Mus musculus; assay: Antinociceptive effect expressed as licking latency determined at 10 mg/kg after 45 minutes of oral administration in the mouse hotplate test; in short: as §1
[19] = system: Mus musculus; assay: Antinociceptive effect expressed as licking latency determined at 1 mg/kg after 30 minutes of subcutaneous administration in the mouse hotplate test; in short: as §1
[20] = system: Mus musculus; assay: Antinociceptive effect expressed as licking latency determined at 1 mg/kg after 60 minutes of subcutaneous administration in the mouse hotplate test; in short: as §1
[21] = system: Mus musculus; assay: Antinociceptive effect expressed as licking latency determined at 1 mg/kg after 15 minutes of subcutaneous administration in the mouse hotplate test; in short: as §1
[22] = system: Mus musculus; assay: Antinociceptive effect expressed as licking latency determined at 1 mg/kg after 45 minutes of subcutaneous administration in the mouse hotplate test; in short: as §1
[23] = system: Mus musculus; assay: Antinociceptive effect expressed as licking latency determined at 6 mg/kg after 60 minutes of subcutaneous administration in the mouse hotplate test; in short: as §1
[24] = system: Mus musculus; assay: Antinociceptive effect expressed as licking latency determined at 6 mg/kg after 15 minutes of subcutaneous administration in the mouse hotplate test; in short: as §1
[25] = system: Mus musculus; assay: Antinociceptive effect expressed as licking latency determined at 6 mg/kg after 30 minutes of subcutaneous administration in the mouse hotplate test; in short: as §1
[26] = system: Mus musculus; assay: Antinociceptive effect expressed as licking latency determined at 6 mg/kg after 45 minutes of subcutaneous administration in the mouse hotplate test; in short: as §1
[27] = system: Mus musculus; assay: Antinociceptive effect expressed as licking latency determined at 8 mg/kg after 30 minutes of subcutaneous administration in the mouse hotplate test
In short: (§2)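 Male Swiss albino mice (23-30 g), acclimatised 24 h at 23 ± 1 °C. Dosed sc in 10 mL kg⁻¹ of saline, 1% carboxymethylcellulose, or saline + DMSO 2:1 vehicle. Placed on a 52.5 ± 0.1 °C hot plate, timed to fore or hind paw licking. Pretest latency had to be 12–18 s. Cutoff was 45 s. Latency was read before dosing and at 15, 30, 45 and 60 min after.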

[28] = system: Mus musculus; assay: Antinociceptive effect expressed as licking latency determined at 8 mg/kg after 45 minutes of subcutaneous administration in the mouse hotplate test; in short: as §2
[29] = system: Mus musculus; assay: Antinociceptive effect expressed as licking latency determined at 8 mg/kg after 15 minutes of subcutaneous administration in the mouse hotplate test; in short: as §2
[30] = system: Mus musculus; assay: Antinociceptive effect expressed as licking latency determined at 8 mg/kg after 60 minutes of subcutaneous administration in the mouse hotplate test; in short: as §2

Cc1noc2c(-c3ccccc3)nn(CCCN3CCN(c4cccc(Cl)c4)CC3)c(=O)c12
MNTD [1]: 60 mg/kg
MAD [2]: 0.3 mg/kg
Antagonism [3]: 100%
Activity [4]: 14.6
Licking latency [5]: 34.5
Licking latency [6]: 31.2
Licking latency [7]: 19.6
Licking latency [8]: 29.3
Analgesic effect [9]: 104%

CC(=O)c1c(C)nn(CCCN2CCN(c3cccc(Cl)c3)CC2)c(=O)c1N
MNTD [1]: 20 mg/kg
Licking latency [10]: 34.3
MAD [2]: 0.1 mg/kg
Licking latency [11]: 23.7
Antagonism [3]: 0%
Activity [4]: 15.5
Licking latency [12]: 32.7
Analgesic effect [9]: 100%
Licking latency [13]: 33.2

Cc1onc2c(=O)n(CCCN3CCN(c4cccc(Cl)c4)CC3)nc(-c3ccccc3)c12
Licking latency [14]: 16.6
MNTD [1]: 50 mg/kg
MAD [15]: 1 mg/kg
Licking latency [16]: 25.1
Antagonism [3]: 94%
Activity [4]: 15.1
Licking latency [17]: 20.8
Licking latency [18]: 19.1
Analgesic effect [9]: 75%

CCOC(=O)c1nn(CCCN2CCN(c3cccc(Cl)c3)CC2)c(=O)c2noc(C)c12
MNTD [1]: 40 mg/kg
MAD [2]: 10 mg/kg
Antagonism [3]: 0%
Activity [4]: 16
Licking latency [5]: 23.8
Licking latency [6]: 23.2
Licking latency [7]: 22.2
Licking latency [8]: 17.8
Analgesic effect [9]: 71%

C=Cc1c(C)nn(CCCN2CCN(c3cccc(Cl)c3)CC2)c(=O)c1N
MNTD [1]: 20 mg/kg
MAD [2]: 0.1 mg/kg
Licking latency [19]: 33.5
Antagonism [3]: 61%
Licking latency [20]: 22.6
Licking latency [21]: 21.3
Activity [4]: 14.2
Analgesic effect [9]: 100%
Licking latency [22]: 28.2

Cc1nn(CCCN2CCN(c3cccc(Cl)c3)CC2)c(=O)c(N)c1C(C)O (configuration not stated)
MNTD [1]: 40 mg/kg
Licking latency [23]: 23.3
MAD [2]: 0.3 mg/kg
Antagonism [3]: 100%
Licking latency [24]: 22.4
Activity [4]: 14.5
Analgesic effect [9]: 101%
Licking latency [25]: 33.7
Licking latency [26]: 29.3

Cc1nn(CCCN2CCN(c3cccc(Cl)c3)CC2)c(=O)c2noc(C)c12
MNTD [1]: 40 mg/kg
MAD [2]: 10 mg/kg
Antagonism [3]: 92%
Activity [4]: 16.6
Licking latency [5]: 24
Licking latency [6]: 22.6
Licking latency [7]: 18
Licking latency [8]: 17.6
Analgesic effect [9]: 72%

CN1CC[C@]23c4c5ccc(O)c4O[C@H]2[C@@H](O)C=C[C@H]3[C@H]1C5 [MORPHINE]
Licking latency [27]: 28.7
MNTD [1]: 30 mg/kg
MAD [2]: 0.2 mg/kg
Antagonism [3]: 0%
Activity [4]: 14.6
Licking latency [28]: 26.4
Licking latency [29]: 24.5
Analgesic effect [9]: 100%
Licking latency [30]: 23.8
